Experimental findings from ChEMBL document CHEMBL1128471, “Reversible inhibitors of the gastric (H+/K+)-ATPase. 4. Identification of an inhibitor with an intermediate duration of action” (J Med Chem, 1995) are described below.

Assay [1] deals with Potassium-transporting ATPase (Rattus norvegicus) (UniProt P09626+P18598). Nature of the assay: Inhibition of pentagastrin-stimulated gastric acid secretion at a single dose of 10 umol/kg. It is filed as functional. The following applies: Stomach. Summed up: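 Anesthetized, lumen-perfused rats were given pentagastrin to stimulate gastric acid secretion, and compounds were given iv. The value is an ED50 (µmol/kg iv) with 95% confidence limits, or percent inhibition ± SEM at a single 10 µmol/kg iv dose.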

Assay [2] addresses Potassium-transporting ATPase (Sus scrofa, UniProt P19156). Kind of assay: Inhibition of K+ -stimulated gastric ATPase activity was measured using lyophilized gastric vesicles at pH 7. It is filed as tissue-based, Stomach. In outline:
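K+-stimulated ATPase activity was measured in lyophilized (permeabilized) gastric vesicles at pH 7. The value is an IC50, or percent inhibition at the stated concentration where no IC50 could be determined.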

Chain of Potassium-transporting ATPase (P18434 whole entry): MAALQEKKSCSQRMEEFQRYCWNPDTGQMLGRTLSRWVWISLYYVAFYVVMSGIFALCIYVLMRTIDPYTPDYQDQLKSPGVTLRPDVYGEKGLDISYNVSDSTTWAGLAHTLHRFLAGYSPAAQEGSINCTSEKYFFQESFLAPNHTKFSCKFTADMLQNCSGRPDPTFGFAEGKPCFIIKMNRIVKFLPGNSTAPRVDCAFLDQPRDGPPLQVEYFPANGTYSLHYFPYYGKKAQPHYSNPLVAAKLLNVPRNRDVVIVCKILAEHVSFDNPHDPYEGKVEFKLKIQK
Chain of Potassium-transporting ATPase (P19156 whole entry): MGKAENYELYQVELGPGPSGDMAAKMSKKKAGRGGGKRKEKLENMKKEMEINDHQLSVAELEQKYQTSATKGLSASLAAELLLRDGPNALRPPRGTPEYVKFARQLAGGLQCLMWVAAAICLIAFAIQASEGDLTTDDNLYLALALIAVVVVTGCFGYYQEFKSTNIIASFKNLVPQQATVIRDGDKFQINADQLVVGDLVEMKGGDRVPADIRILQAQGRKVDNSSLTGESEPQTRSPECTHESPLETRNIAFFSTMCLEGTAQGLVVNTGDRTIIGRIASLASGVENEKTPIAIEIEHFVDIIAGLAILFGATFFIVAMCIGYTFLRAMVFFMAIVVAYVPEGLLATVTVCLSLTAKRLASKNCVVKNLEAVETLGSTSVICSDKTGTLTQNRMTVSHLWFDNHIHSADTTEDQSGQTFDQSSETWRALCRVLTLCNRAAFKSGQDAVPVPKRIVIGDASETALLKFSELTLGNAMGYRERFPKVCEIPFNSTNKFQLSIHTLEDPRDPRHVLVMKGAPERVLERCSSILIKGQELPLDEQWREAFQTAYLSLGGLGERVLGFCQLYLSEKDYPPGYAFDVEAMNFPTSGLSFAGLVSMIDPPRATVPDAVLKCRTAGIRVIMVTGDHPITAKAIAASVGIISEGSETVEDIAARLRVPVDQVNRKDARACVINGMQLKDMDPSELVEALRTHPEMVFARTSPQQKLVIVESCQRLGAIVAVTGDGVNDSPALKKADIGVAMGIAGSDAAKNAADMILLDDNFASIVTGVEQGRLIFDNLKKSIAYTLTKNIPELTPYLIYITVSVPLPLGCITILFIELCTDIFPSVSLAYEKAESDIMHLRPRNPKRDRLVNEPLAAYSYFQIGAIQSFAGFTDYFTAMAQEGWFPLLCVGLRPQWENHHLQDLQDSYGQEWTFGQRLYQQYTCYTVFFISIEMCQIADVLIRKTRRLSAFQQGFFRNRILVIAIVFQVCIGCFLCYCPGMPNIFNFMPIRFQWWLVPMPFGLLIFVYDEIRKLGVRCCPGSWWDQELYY

`CCCC(=O)c1cnc2c(OC)cccc2c1Nc1ccc(N(C)C)cc1C` returned an inhibition in assay [1] of 20%. The same compound returned an IC50 in assay [2] of 2320 nM.
In the case of `CCCC(=O)c1cnc2c(C(C)=O)cccc2c1Nc1ccc(O)cc1C`, the inhibition in assay [1] is 44%. In addition, the 50% inhibitory concentration (IC50) in assay [2] was 550 nM.
In assay [1], `CCCC(=O)c1cnc2c(OCCCC(N)=O)cccc2c1Nc1c(C)cccc1C` had an inhibition of 72%. Moreover, it took 2200 nM to reach half-maximal inhibition in assay [2] (IC50).
On the same counts, the results for `CCCC(=O)c1cnc2c(OC)cccc2c1Nc1cccc(CO)c1C` are 44% and 6000 nM.
Regarding `Cc1ccccc1Nc1c(C(=O)C(C)C)cnc2c(O)cccc12`, the inhibition in assay [1] turned out to be 48%. Besides, it took 1200 nM to reach half-maximal inhibition in assay [2] (IC50).
On the same counts, the results for `CCCC(=O)c1cnc2ccc(OC)cc2c1Nc1ccccc1C` are 59% and 7000 nM.
Take `CCCC(=O)c1cnc2c(OCCCNc3ccccn3)cccc2c1Nc1c(C)cccc1C`: the inhibition in assay [1] amounted to 49%. For the same compound, the half-inhibitory concentration (IC50) in assay [2] amounted to 900 nM.
With `CCCC(=O)c1cnc2c(COC(=O)NC)cccc2c1Nc1ccccc1C`, the inhibition in assay [1] stood at 49%. The compound further gave a half-maximal inhibitory concentration (IC50) in assay [2] of 6600 nM.
As to `Cc1cc(F)ccc1Nc1c(C(=O)C(C)C)cnc2c(O)cccc12`, the inhibition in assay [1] turned out to be 20%. Further, inhibition in assay [2] was half-maximal at 2700 nM (IC50).
In assay [1], `CCCC(=O)c1cnc2c(OCCCC(=O)NC(C)(C)CO)cccc2c1Nc1c(C)cccc1C` came in with an inhibition of 61%. The compound also showed an IC50 in assay [2] of 2800 nM.
The like results for `CCCC(=O)c1cnc2c(OCCCc3nc4ccccc4[nH]3)cccc2c1Nc1c(C)cccc1C` were, in that order, 50% and 1400 nM.
Regarding `CCCC(=O)c1cnc2c(NCCc3cnc[nH]3)cccc2c1Nc1ccccc1C`, the IC50 in assay [2] was determined as 1400 nM. This lies in the single-digit micromolar range.
For `CCCC(=O)c1cnc2c(Oc3ccnc(Cl)c3)cccc2c1Nc1ccccc1C`, the inhibition in assay [1] was found to be 33%. Moreover, in assay [2], the half-inhibitory concentration (IC50) is 6900 nM.
On the same counts, the results for `CCCC(=O)c1cnc2c(NCCCN3CCOCC3)cccc2c1Nc1ccccc1C` are 47% and 2400 nM.
In turn, `CCCC(=O)c1cnc2c(C3OC3CO)cccc2c1Nc1ccccc1C` (stereo in doubt; 29b) [listing 1 of 2 here] yielded an IC50 in assay [2] of 3100 nM.
The compound `CCC(=O)c1cnc2c(O)cccc2c1Nc1ccc(F)cc1C` showed an inhibition in assay [1] of 48%. The half-maximal inhibitory concentration (IC50) in assay [2] came to 1900 nM.
In the case of `CCCC(=O)c1cnc2c(OCCCN(C)CCCc3ccccc3)cccc2c1Nc1ccccc1C`, the inhibition in assay [1] was 52%. Further, the half-inhibitory concentration (IC50) in assay [2] is 740 nM.
`CCCC(=O)c1cnc2c(OCCCN3CCOCC3)cccc2c1Nc1ccccc1C`: the inhibition in assay [1] came out at 48%. The compound further came in with an IC50 in assay [2] of 890 nM.
For the compound `CCCC(=O)c1cnc2c(OC)cccc2c1Nc1ccc(NC(C)=O)cc1C`, in assay [2], the midpoint of inhibition, the IC50, lay at 12000 nM.
In assay [1], `CCCC(=O)c1cnc2c(OCCOCCOCCO)cccc2c1Nc1ccc(F)cc1C` registered an inhibition of 51%. In assay [2], this compound yielded a 50% inhibitory concentration (IC50) of 3600 nM.
`CCCC(=O)c1cnc2c(C(N)=O)cccc2c1Nc1ccccc1C` yielded an inhibition in assay [1] of 39%. Further, inhibition in assay [2] was half-maximal at 1900 nM (IC50).
On the same counts, the results for `CCCC(=O)c1cnc2ccc(O)cc2c1Nc1ccc(O)cc1C` are 51% and 71 nM.
Take `CCCC(=O)c1cnc2c(OC)cccc2c1Nc1ccc(C)cc1C`: in assay [1], the inhibition worked out at 59%. The compound further returned an IC50 in assay [2] of 4300 nM.
With `CCCC(=O)c1cnc2c(OC)cccc2c1Nc1ccc(N)cc1C`, the inhibition in assay [1] came to 15%. The compound further came in with an IC50 in assay [2] of 1500 nM.
As to `CCCC(=O)c1cnc2c(CC(=O)OC)cccc2c1Nc1ccccc1C`, the inhibition in assay [1] was 43%. Moreover, the half-maximal inhibitory concentration (IC50) in assay [2] was found to be 5400 nM.
In assay [1], `CCCC(=O)c1cnc2c(NCCc3c[nH]cn3)cccc2c1Nc1ccccc1C` displayed an inhibition of 31%.
In assay [1], `CCCC(=O)c1cnc2c(C3OC3CO)cccc2c1Nc1ccccc1C` (stereo in doubt; 29a) yielded an inhibition of 56%.
Consider `CCCC(=O)c1cnc2c(N)cccc2c1Nc1ccccc1C`, for which the inhibition in assay [1] amounted to 59%. In assay [2], the IC50 stood at 6000 nM.
With `CCCC(=O)c1cnc2c(OC)cccc2c1Nc1cc(C)ccc1C`, the inhibition in assay [1] is 48%. Further, 2500 nM corresponded to half-maximal inhibition in assay [2] (IC50).
In the case of `CCCC(=O)c1cnc2c(OC)cccc2c1Nc1cc(C)cc(C)c1`, the inhibition in assay [1] came out at 39%. For the same compound, the midpoint of inhibition in assay [2], the IC50, lay at 11300 nM.
Take `CCCC(=O)c1cnc2c(OCCCc3cnc[nH]3)cccc2c1Nc1c(C)cccc1C`: the IC50 in assay [2] was determined as 600 nM.
Compound `CCCC(=O)c1cnc2c(OC)cccc2c1Nc1ccc(NS(C)(=O)=O)cc1C` registered an IC50 in assay [2] of 45000 nM. This IC50 is about 75-fold higher than that of the compound before.
`CCC(=O)c1cnc2c(O)cccc2c1Nc1ccccc1C`: the inhibition in assay [1] worked out at 45%. In assay [2], this compound gave an IC50 of 860 nM.
On the same counts, the results for `CCCC(=O)c1cnc2c(OCCN(C)C)cccc2c1Nc1ccccc1C` are 22% and 520 nM.
Consider `CCCC(=O)c1cnc2c(OCCOCCO)cccc2c1Nc1ccc(F)cc1C`, for which the inhibition in assay [1] turned out to be 49%.
In turn, `CCCC(=O)c1cnc2c(OC)cccc2c1Nc1cc(CO)ccc1C` yielded an inhibition in assay [1] of 25%.
With `CCCC(=O)c1cnc2c(OCCCO)cccc2c1Nc1c(C)cccc1C`, the inhibition in assay [1] was determined as 75%. Inhibition in assay [2] was half-maximal at 1210 nM (IC50).
Take `COCCOc1cccc2c(Nc3ccc(F)cc3C)c(C(=O)C(C)C)cnc12`: the inhibition in assay [1] worked out at 57%. In assay [2], this compound came in with a half-maximal inhibitory concentration (IC50) of 1700 nM.
`CCCC(=O)c1cnc2ccc(O)cc2c1Nc1ccccc1C` came in with an inhibition in assay [1] of 58%. The same compound gave an IC50 in assay [2] of 240 nM.
Regarding `CCCC(=O)c1cnc2c(OC)cc(O)cc2c1Nc1ccccc1C`, the inhibition in assay [1] turned out to be 63%. In assay [2], this compound gave an IC50 of 1300 nM.
Consider `CCCC(=O)c1cnc2c(O)cccc2c1Nc1ccc(F)cc1C`, for which, in assay [1], the inhibition stood at 33%. This compound returned an IC50 in assay [2] of 7600 nM.
As to `CCCC(=O)c1cnc2c(COC(=O)CC)cccc2c1Nc1ccccc1C`, in assay [2], the 50% inhibitory concentration (IC50) was 18400 nM. That is a double-digit micromolar value.
For `CCCC(=O)c1cnc2c(OC)cccc2c1Nc1c(OC)cc(OC)cc1OC`, the inhibition in assay [1] turned out to be 24%. Further, the midpoint of inhibition in assay [2], the IC50, lay at 4600 nM.
As for `CCCC(=O)c1cnc2ccc(CO)cc2c1Nc1ccccc1C`, the inhibition in assay [1] was 46%.
For the compound `CCCC(=O)c1cnc2c(OC)cccc2c1Nc1ccccc1O`, the inhibition in assay [1] is 41%. Half-maximal inhibition in assay [2] (IC50) was put at 1300 nM.
Consider `CCCC(=O)c1cnc2c(C3OC3CO)cccc2c1Nc1ccccc1C` (stereo in doubt; 29b) [listing 2 of 2 here], for which the inhibition in assay [1] came out at 52%.
`CCCC(=O)c1cnc2c(OCCCN(C)C)cccc2c1Nc1ccc(F)cc1C` registered an inhibition in assay [1] of 37%.
The compound `CCCC(=O)c1cnc2c(C(O)CN3CCOCC3)cccc2c1Nc1ccccc1C` (stereo unspecified) showed an inhibition in assay [1] of 4%.
`CCCC(=O)c1cnc2c(OCCCc3c[nH]cn3)cccc2c1Nc1c(C)cccc1C` registered an inhibition in assay [1] of 40%.
Take `CCCC(=O)c1cnc2c(OC)cccc2c1Nc1ccccc1CO`: the inhibition in assay [1] came out at 33%.
Compound `CCCC(=O)c1cnc2c(C)cccc2c1Nc1ccccc1Cl` yielded a half-inhibitory concentration (IC50) in assay [2] of 6300 nM.
Consider `CCCC(=O)c1cnc2c(CO)cccc2c1Nc1ccc(F)cc1C`, for which, in assay [1], the inhibition turned out to be 55%.
Consider `CCCC(=O)c1cnc2c(OC)cccc2c1Nc1c(C)cc2c(c1C)OCO2`, for which the inhibition in assay [1] was 51%.
`CCCC(=O)c1c(C)nc2ccccc2c1Nc1ccccc1C`: the half-maximal inhibitory concentration (IC50) in assay [2] worked out at 34000 nM.
As for `CCCC(=O)c1cnc2c(OC)cccc2c1Nc1ccc(OCCCn2ccnc2)cc1C`, it took 34000 nM to reach half-maximal inhibition in assay [2] (IC50). This counts as double-digit micromolar.
For `CCCC(=O)c1cnc2c(C(O)CN(C)C)cccc2c1Nc1ccccc1C` (stereo unspecified), in assay [1], the inhibition is 11%.
`CCCC(=O)c1cnc2c(OC)cccc2c1Nc1ccccc1COC`: the inhibition in assay [1] stood at 43%.
